Source: ChEMBL document CHEMBL1914438, “Synthesis and biological activity of novel N-cycloalkyl-(cycloalkylaryl)-2-[(3-R-2-oxo-2H-[1,2,4]triazino[2,3-c]quinazoline-6-yl)thio]acetamides” (2011)

Columns and labels:
Assay type in all cases: functional
U-251 = test: Growth inhibition of human U251 cells after 48 hrs by SRB assay; conditions: U-251, 48 h
Outline: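 NCI 60-cell-line human tumor panel. Cells were inoculated and preincubated for 24–48 h, then exposed continuously to compound for 48 h. Primary screen used a single 10^-5 M concentration. Growth was measured by sulforhodamine B protein staining, read spectrophotometrically, and reported as percent growth versus untreated controls. Selected compounds were also run at five 10-fold dilutions (10^-4 to 10^-8 M) to derive GI50 from time-zero-corrected absorbances.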

Malme-3M = test: Growth inhibition of human MALME-3M cells after 48 hrs by SRB assay
Outline: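 NCI panel of about 60 human tumor lines, 48 h continuous exposure at five 10-fold dilutions from 10^-4 to 10^-8 M. SRB protein staining was read as absorbance at time zero, in untreated controls and at each concentration. GI50 is the concentration giving 50% lower net protein increase than controls. TGI is where Ti = Tz, and LC50 is 50% protein loss versus start.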

[1] = tested on: Photobacterium leiognathi; test: Antibacterial activity against Photobacterium leiognathi Sh1 assessed as inhibition of bacterial luminescence at 0.1 mg/mL after 10 mins by bioluminometry-based acute action test; parameters: scale not given: the % may be the effect or the level left
Outline: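 Marine P. leiognathi Sh1 (Azov Sea shrimp isolate) diluted in chloride solution to 10^5 cells/mL; compounds suspended in DMSO mixed with 1 mL bacterial suspension. Acute test: 10 min at 25 °C, then bioluminescence measured by bioluminometer as % of compound-free control. Tetracycline reference.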

[2] = tested on: Photobacterium leiognathi; test: Antibacterial activity against Photobacterium leiognathi Sh1 assessed as inhibition of bacterial luminescence at 0.1 mg/mL after 10 mins by bioluminometry-based chronic action test; parameters: scale not given: the % may be the effect or the level left; conditions: in the assay text read “after 16 to 18 hrs” for “after 10 mins”
Outline: (§1)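 Chronic (growth plus luminescence) test with P. leiognathi Sh1 at 10^5 cells/mL in chloride solution, compounds added in DMSO. After 10 min at 25 °C, growth medium added at 1:50 and the mix incubated 16–18 h at 30 °C. Luminescence then measured by bioluminometer as % of untreated control. Tetracycline reference.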

[3] = tested on: Photobacterium leiognathi; test: Antibacterial activity against Photobacterium leiognathi Sh1 assessed as inhibition of bacterial luminescence at 0.25 mg/mL after 10 mins by bioluminometry-based chronic action test; parameters: scale not given: the % may be the effect or the level left; conditions: in the assay text read “after 16 to 18 hrs” for “after 10 mins”; outline: as §1
Escherichia coli = test: Antibacterial activity against Escherichia coli assessed as zone of inhibition at 0.1 mg/mL after 24 hrs by stiff-plate agar-diffusion method; conditions: read-out: DIZ
A549 = test: Cytotoxicity against human A549 cells assessed as cell growth at 10^-5 M after 48 hrs by SRB assay; conditions: A549, 48 h, read-out: Activity
Outline: (§2)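 NCI 60-cell-line one-dose primary screen: cells inoculated and preincubated 24–48 h, then test agent added at a single 10^-5 M concentration for a further 48 h. Endpoint is sulforhodamine B protein staining read spectrophotometrically. Reported as percent growth relative to untreated control cells.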

UACC-257 = test: Cytotoxicity against human UACC257 cells assessed as cell growth at 10^-5 M after 48 hrs by SRB assay; conditions: UACC-257, 48 h, read-out: Activity
Outline: (§3)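 NCI human tumor cell line panel from nine cancer types. Each line was inoculated and preincubated 24–48 h, then exposed to a single concentration (10^-5 M) for 48 h. Growth was read by sulforhodamine B protein staining, measured spectrophotometrically. Value reported as percent growth of treated cells relative to untreated controls.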

SK-OV-3 = test: Cytotoxicity against human SKOV3 cells assessed as cell growth at 10^-5 M after 48 hrs by SRB assay; conditions: SK-OV-3, 48 h, read-out: Activity; outline: as §3
MOLT-4 = test: Cytotoxicity against human MOLT4 cells assessed as cell growth at 10^-5 M after 48 hrs by SRB assay; conditions: MOLT-4, 48 h, read-out: Activity; outline: as §3
EKVX = test: Cytotoxicity against human EKVX cells assessed as cell growth at 10^-5 M after 48 hrs by SRB assay; conditions: read-out: Activity; outline: as §2
RPMI-8226 = test: Cytotoxicity against human RPMI8226 cells assessed as cell growth at 10^-5 M after 48 hrs by SRB assay; conditions: RPMI-8226, 48 h, read-out: Activity; outline: as §3
T47D = test: Cytotoxicity against human T47D cells assessed as cell growth at 10^-5 M after 48 hrs by SRB assay; conditions: read-out: Activity; outline: as §3
HOP-62 = test: Cytotoxicity against human HOP62 cells assessed as cell growth at 10^-5 M after 48 hrs by SRB assay; conditions: HOP-62, 48 h, read-out: Activity; outline: as §2
[4] = read-out: pLC50 (the source's name) (converted)

CCC1C2CCC(C2)C1NC(=O)CSc1nc2ccccc2c2nc(=O)c(-c3ccc(OC)cc3)nn12 (stereo not drawn)
GI50 (U-251): 1 µM | CC50 (U-251; [4]): 5.75 µM | TGI (U-251; read-out: pTGI (converted)): 2.29 µM | GI50 (Malme-3M): 3.89 µM | CC50 (Malme-3M; [4]): > 50.1 µM | TGI (Malme-3M; read-out: pTGI (converted)): 24.5 µM | Activity [1]: 84% | Activity [2]: 144% | Activity [3]: 80% | zone of inhibition at 100 µg/mL (Escherichia coli): 0 mm | growth at 10 µM (A549): 50.4% | growth at 10 µM (UACC-257): 55.6% | growth at 10 µM (SK-OV-3): -5.12% | growth at 10 µM (MOLT-4): 11.4% | growth at 10 µM (EKVX): 25.6% | growth at 10 µM (RPMI-8226): 47.4% | growth at 10 µM (T47D): -11.3% | growth at 10 µM (HOP-62): -19.5%
